{"data": "Published values gathered from unrelated publications", "target": "Protein kinase C gamma type (PRKCG, Homo sapiens, UniProt P05129)", "note": "Each line is one published result; the experiments were not run side by side."}
{"Compound": "CC(C)(C)c1nc2c(s1)c1nc(N)ncc1c1ccc(NS(=O)(=O)c3c(F)cccc3F)c(F)c12", "test": "enzyme activity, inhibitor, radiometric", "conditions": "1 µM", "measurement": "remaining activity", "value": "103%"}
{"Compound": "COc1cc2ncnc(Nc3ccc(Oc4ccccc4)c(C)c3C)c2cc1OC", "test": "enzyme activity, inhibitor", "conditions": "1 µM", "measurement": "inhibition", "value": "1%"}
{"Compound": "CNC(=O)c1cc(Oc2ccc(NC(=O)Nc3ccc(Cl)c(C(F)(F)F)c3)cc2)ccn1", "test": "enzyme activity, inhibitor", "conditions": "10 µM", "measurement": "inhibition", "value": "9%"}
{"Compound": "COc1cc(Nc2cnc(C#N)c(O[C@H](C)CN(C)C)n2)ncc1-c1cnn(C)c1", "test": "enzyme activity, inhibitor, radiometric", "conditions": "1 µM", "measurement": "remaining activity", "value": "90%"}
{"Compound": "COc1cc(Cl)c(C(=O)N[C@@H](CN[C@H]2CC[C@@H](N)CC2)Cc2ccc(C#N)cc2)cc1-c1ccc(CN[C@H](C)c2ccc(C)cc2)o1", "test": "enzyme activity, inhibitor", "conditions": "1 µM", "measurement": "remaining activity", "value": "98%"}
{"Compound": "CCN(CC)c1ccc(C2=NNC(=O)CC2C)cc1[N+](=O)[O-] (stereo not shown)", "test": "enzyme activity, inhibitor", "conditions": "10 µM", "measurement": "remaining activity", "value": "96%"}
{"Compound": "O=C(Nc1cnn(-c2csc(C(=O)NC3COC3)c2)c1)Nc1ccccc1Cl", "test": "enzyme activity, inhibitor", "conditions": "5 µM", "measurement": "remaining activity", "value": "98%"}
{"Compound": "CC/C(=N\\NC(=O)NCc1cccc(O)c1)c1ccc(O)c(C)c1O", "test": "enzyme activity, inhibitor", "conditions": "0.1 µM", "measurement": "inhibition", "value": "3.6%"}
{"Compound": "FC(F)(F)Oc1cccc(-c2cnc3ccc(-c4ccncc4)nn23)c1", "test": "enzyme activity, inhibitor, radiometric", "conditions": "5 µM", "measurement": "activity vs control", "value": "76%"}
{"Compound": "Cc1ccc(C(=O)NCc2ccsc2)cc1C#Cc1cn(C(C)C)c2ncnc(N)c12", "test": "enzyme activity, inhibitor", "conditions": "1 µM", "measurement": "activity vs control", "value": "97%"}
{"Compound": "N#CCCc1ccc2c(c1)-c1[nH]c3ccc([N+](=O)[O-])cc3c1CC(=O)N2", "test": "cell-free assay", "conditions": "0.5 µM", "measurement": "remaining signal", "value": "93.3%"}
{"Compound": "Cc1cc(NC(=O)c2cccc3cc(-c4cccc5[nH]nc(N)c45)ccc23)ccc1F", "test": "enzyme activity, inhibitor", "conditions": "0.1 µM", "measurement": "activity vs control", "value": "92%"}
{"Compound": "O=C(Nc1cnn(-c2csc(C(=O)NC3COC3)c2)c1)Nc1c(F)cccc1Cl", "test": "enzyme activity, inhibitor", "conditions": "5 µM", "measurement": "remaining activity", "value": "98.3%"}
{"Compound": "CCCS(=O)(=O)Nc1ccc(F)c(C(=O)c2c[nH]c3ncc(-c4ccc(Cl)cc4)cc23)c1F", "test": "enzyme activity, inhibitor", "conditions": "1 µM", "measurement": "inhibition", "value": "< 20%"}
{"Compound": "Cc1ccc(NC(=O)c2ccc(C)c(C(F)(F)F)c2)cc1C#Cc1nn(C2CCC(O)CC2)c2ncnc(N)c12 (stereo not shown)", "test": "cell-free assay", "conditions": "10 µM", "measurement": "remaining signal", "value": "90%"}
{"Compound": "CN1CC(Oc2cnc(C#N)cc2-c2ccn3nc(NC(=O)C4CC4)cc3c2)C1", "test": "enzyme activity, inhibitor", "conditions": "1 µM", "measurement": "inhibition", "value": "1%"}
